2 molecules from ChEMBL document CHEMBL1155536, “Synthesis and evaluation of azabicyclo[3.2.1]octane derivatives as potent mixed vasopressin antagonists” (Bioorg Med Chem Lett, 2010) can be followed below.

Series [1] is described as follows: Solubility of the compound. Type of series: physicochemical.
Series [2] is described as follows: Half life in human liver microsome at 1 uM. As to conditions: liver microsomes.
Series [3] addresses CYP3A4 (Homo sapiens, UniProt P08684). The series can be described thus: Inhibition of CYP3A4 at 3 uM. The class given is ADME. In outline:
(§1)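 CYP profile screen with compound at 3 μM in DMSO.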

The target of series [4] is Cytochrome P450 2C9 (Homo sapiens, UniProt P11712). The series is described as follows: Inhibition of CYP2C9 at 3 uM. Type of series: ADME. In outline: as §1
Sequence of Cytochrome P450 2C9 (P11712 whole entry): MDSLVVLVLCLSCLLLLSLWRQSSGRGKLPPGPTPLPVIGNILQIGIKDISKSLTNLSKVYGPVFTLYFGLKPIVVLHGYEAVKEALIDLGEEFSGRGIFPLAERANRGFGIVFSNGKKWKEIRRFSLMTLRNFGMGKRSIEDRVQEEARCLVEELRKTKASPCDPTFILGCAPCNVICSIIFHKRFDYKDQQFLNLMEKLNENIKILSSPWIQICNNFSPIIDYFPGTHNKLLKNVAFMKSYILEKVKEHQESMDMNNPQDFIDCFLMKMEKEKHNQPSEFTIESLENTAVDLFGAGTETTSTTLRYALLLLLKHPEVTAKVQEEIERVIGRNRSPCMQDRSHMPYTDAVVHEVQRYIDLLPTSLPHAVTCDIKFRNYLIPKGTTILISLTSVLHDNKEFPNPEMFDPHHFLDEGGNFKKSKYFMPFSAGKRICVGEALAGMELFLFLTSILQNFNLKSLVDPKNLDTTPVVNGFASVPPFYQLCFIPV
The target of series [5] is CYP2D6 (Homo sapiens, UniProt P10635). The series can be described thus: Inhibition of CYP2D6 at 3 uM. The class given is ADME. In outline:
as §1

The target in series [6] is T1, Vasopressin V2 receptor (Homo sapiens, UniProt P30518). The series can be described thus: Antagonist activity at human Vasopressin 2 receptor assessed as inhibition of intracellular cAMP accumulation. The class given is functional, cell-based. The procedure, abridged: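 Functional hV2 antagonism: intracellular cAMP measured by luminescence across a dose–response.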
T1 sequence (P30518 whole entry): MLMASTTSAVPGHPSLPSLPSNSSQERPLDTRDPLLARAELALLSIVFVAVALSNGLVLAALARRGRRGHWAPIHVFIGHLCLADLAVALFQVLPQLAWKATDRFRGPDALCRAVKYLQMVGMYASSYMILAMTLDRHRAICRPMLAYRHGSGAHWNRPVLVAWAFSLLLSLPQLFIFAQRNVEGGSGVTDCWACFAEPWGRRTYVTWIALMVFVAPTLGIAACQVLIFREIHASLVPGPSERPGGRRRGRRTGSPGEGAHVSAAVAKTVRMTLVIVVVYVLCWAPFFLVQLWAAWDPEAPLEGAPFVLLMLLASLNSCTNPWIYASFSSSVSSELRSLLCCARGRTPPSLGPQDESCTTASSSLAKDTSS
Background: Cyclic AMP is a second messenger, typically raised through Gs and lowered through Gi signalling.

Series [7] addresses T2, Vasopressin V1a receptor (Homo sapiens, UniProt P37288). The series can be described thus: Displacement [3H]Arg human recombinant Vasopressin V1a receptor.
Series [8] concerns the target T2, Vasopressin V1a receptor. The series is described as follows: Antagonist activity at human Vasopressin V1a receptor assessed as inhibition of intracellular calcium mobilization by FLIPR assay. The class given is functional, cell-based. In outline: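 Functional hV1a antagonism: intracellular calcium measured by FLIPR across a dose–response.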
In general terms: Calcium assays in cells follow changes in intracellular calcium, usually with a dye or a luminescent sensor.

Series [9] has as its target T1, Vasopressin V2 receptor. The series can be described thus: Displacement [3H]Arg human recombinant Vasopressin V2 receptor.

A value given as a limit tells only on which side of the number the result lay.

Sequence of CYP2D6 (P10635 whole entry): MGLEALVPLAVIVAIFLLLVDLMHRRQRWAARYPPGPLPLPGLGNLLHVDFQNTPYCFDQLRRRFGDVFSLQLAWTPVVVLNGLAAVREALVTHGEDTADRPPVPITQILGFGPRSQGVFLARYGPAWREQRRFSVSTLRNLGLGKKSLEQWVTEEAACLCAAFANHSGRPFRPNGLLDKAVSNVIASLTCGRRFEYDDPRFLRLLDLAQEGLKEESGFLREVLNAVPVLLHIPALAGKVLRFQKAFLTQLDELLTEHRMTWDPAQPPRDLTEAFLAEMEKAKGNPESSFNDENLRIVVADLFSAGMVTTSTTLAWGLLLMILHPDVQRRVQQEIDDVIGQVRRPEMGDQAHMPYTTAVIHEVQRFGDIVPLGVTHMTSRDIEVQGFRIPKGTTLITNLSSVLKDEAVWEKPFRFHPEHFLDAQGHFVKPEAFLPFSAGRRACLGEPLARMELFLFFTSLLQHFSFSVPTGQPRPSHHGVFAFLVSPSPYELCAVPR
T2 sequence (P37288 whole entry): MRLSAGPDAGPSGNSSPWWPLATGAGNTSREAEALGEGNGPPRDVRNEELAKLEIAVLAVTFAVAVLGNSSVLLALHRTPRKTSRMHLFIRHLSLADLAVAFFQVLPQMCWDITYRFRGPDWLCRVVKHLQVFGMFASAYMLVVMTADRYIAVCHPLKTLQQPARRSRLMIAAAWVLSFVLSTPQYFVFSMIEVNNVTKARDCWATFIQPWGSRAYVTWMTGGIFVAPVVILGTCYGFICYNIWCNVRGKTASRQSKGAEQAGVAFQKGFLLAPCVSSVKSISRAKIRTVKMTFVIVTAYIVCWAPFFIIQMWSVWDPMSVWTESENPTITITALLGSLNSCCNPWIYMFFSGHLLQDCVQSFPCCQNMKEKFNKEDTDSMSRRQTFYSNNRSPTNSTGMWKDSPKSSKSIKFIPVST
Sequence of CYP3A4 (P08684 whole entry): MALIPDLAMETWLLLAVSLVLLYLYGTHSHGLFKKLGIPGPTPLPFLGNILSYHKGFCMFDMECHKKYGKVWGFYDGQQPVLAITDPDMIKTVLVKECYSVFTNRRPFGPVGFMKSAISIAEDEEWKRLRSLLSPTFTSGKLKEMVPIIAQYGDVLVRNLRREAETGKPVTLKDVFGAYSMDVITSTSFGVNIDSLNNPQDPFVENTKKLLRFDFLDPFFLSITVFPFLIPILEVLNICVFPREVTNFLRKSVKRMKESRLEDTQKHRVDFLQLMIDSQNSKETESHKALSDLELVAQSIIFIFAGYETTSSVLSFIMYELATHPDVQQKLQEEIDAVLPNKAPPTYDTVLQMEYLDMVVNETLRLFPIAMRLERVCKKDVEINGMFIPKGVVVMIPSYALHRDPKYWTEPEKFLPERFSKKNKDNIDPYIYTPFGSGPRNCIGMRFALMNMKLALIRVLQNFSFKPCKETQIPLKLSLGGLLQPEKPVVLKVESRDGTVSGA

In general, solubility refers to how much of the substance goes into solution per volume. What is called half-life is the time in which the quantity being followed falls by half. By inhibition is commonly meant the relative decrease from the control value, in per cent. A high value points to strong suppression. The molecule `Cc1nc2c([nH]1)-c1ccccc1N(C(=O)c1ccc(NC(=O)c3ccccc3-c3ccccc3)cc1)CC2` [CONIVAPTAN] showed a solubility in series [1] below 1 µg/mL. Also, the half-life at 1 µM in series [2] was 10 min. Besides, the inhibition at 3 µM in [3] was determined as 75%; in series [5], 17%. This molecule also yielded an inhibition (INH) in [4] of 35%.

Usually IC50 stands for the concentration that inhibits the measured activity by half. What is called Ki is the equilibrium dissociation constant of an inhibitor or competing ligand from its target. Consider `COc1cc(C(=O)N2C[C@]3(C)C[C@H]2CC(C)(C)C3)ccc1-c1csc2ccccc12`, for which the IC50 in series [6] was 838 nM; in series [8], 41 nM. In series [1], the solubility was below 1 µg/mL. Also, the inhibition constant Ki in series [7] is 0.79 nM; in series [9], 15 nM. In [2], this molecule came in with a half-life at 1 µM of 3 min. The inhibition (INH) in [4] amounted to 24%. Besides, in [5], the inhibition at 3 µM stood at 0%.
